The source made the active and inactive calls. No cut-off for these calls is given here.
Tests used:
[1] = molecular target: 3',5'-cyclic-AMP phosphodiesterase 4B (Homo sapiens) (UniProt Q07343); experiment: Inhibition of recombinant His-tagged PDE4B1 (unknown origin) expressed in Sf9 cells at 30 uM pre-incubated for 15 mins before cAMP substrate addition by luminescence assay
Summary of the method: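 PDE4B1 purified in house (10 ng) pre-incubated 15 min with compound or DMSO vehicle. cAMP substrate ([…]) added for 1 h, then reaction stopped and detection reagent applied 10 min in the dark. Luminescence (RLU) read. % inhibition = (RLU vehicle − RLU inhibitor)/RLU vehicle × 100.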

[2] = organism: Danio rerio; experiment: Induction of apoptosis in Zebrafish embryo at 3 to 30 uM incubated for 24 to 48 hrs by acridine orange based fluorescence microscopy; format: functional, organism-based
Summary of the method: (§1)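 Embryos dechorionated by hand at 24 hpf, 6 per well in two sets, in 0.1% DMSO. Compound added from serially diluted working stocks, kept at 28 °C for 24 h and 48 h. Washed three times in E3, stained 30 min with acridine orange ([…]) in E3, rinsed twice, then examined for apoptosis.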

[3] = organism: Danio rerio; experiment: Induction of apoptosis in Zebrafish embryo at 1 uM incubated for 24 to 48 hrs by acridine orange based fluorescence microscopy; format: functional, organism-based; summary of the method: as §1
[4] = organism: Danio rerio; experiment: Teratogenicity in Zebrafish embryo at 1 to 30 uM incubated at 28.5 degC until 5 days post fertilization; format: ADME, organism-based; conditions: in vivo, 120 h
Summary of the method: (§2)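 Embryos at 1 dpf dechorionated with 0.5 mg/ml pronase E and washed in E3. Exposed 6 per well to compound serially diluted in E3 with a final 0.1% DMSO, at 28.5 °C until 5 dpf. Embryos then washed, anaesthetised with 0.008% tricaine and scored blind for body shape, somites, notochord, tail, intestine, fins, brain, jaws, heart, liver and swim bladder. Phenobarbital (3 mM) served as positive control.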

[5] = organism: Danio rerio; experiment: Hepatotoxicity in Zebrafish embryo at 1 to 10 uM incubated at 28 degC until 7 days post fertilization; format: organism-based; conditions: in vivo, 168 h
Summary of the method: (§3)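 Larvae at 4 dpf exposed in 24-well plates, 6 per well in 0.1% DMSO, to final 1, 3, 10 and 30 concentrations, incubated at 28 °C until 7 dpf. Washed in E3 and anaesthetised with tricaine. Images scored for liver size, liver degeneration and yolk sac retention as percentages. Amiodarone served as positive control.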

[6] = organism: Danio rerio; experiment: Hepatotoxicity in Zebrafish embryo at 30 uM incubated at 28 degC until 7 days post fertilization; format: organism-based; conditions: in vivo, 168 h; summary of the method: as §3
[7] = organism: Danio rerio; experiment: Toxicity in Zebrafish embryo at 1 to 30 uM; format: organism-based; conditions: in vivo; summary of the method: as §2
[8] = organism: Danio rerio; experiment: Toxicity in Zebrafish embryo assessed as induction of changes in body shape at 1 uM; format: organism-based; conditions: in vivo; summary of the method: as §2
[9] = organism: Danio rerio; experiment: Toxicity in Zebrafish embryo assessed as induction of changes in somites at 1 uM; format: organism-based; conditions: in vivo; summary of the method: as §2
[10] = organism: Danio rerio; experiment: Toxicity in Zebrafish embryo assessed as induction of changes in notochords at 1 uM; format: organism-based, Notochord; conditions: in vivo; summary of the method: as §2
[11] = organism: Danio rerio; experiment: Toxicity in Zebrafish embryo assessed as induction of changes in tail region at 1 uM; format: organism-based; conditions: in vivo; summary of the method: as §2
[12] = organism: Danio rerio; experiment: Toxicity in Zebrafish embryo assessed as induction of changes in fins region at 1 uM; format: organism-based; conditions: in vivo; summary of the method: as §2
[13] = organism: Danio rerio; experiment: Toxicity in Zebrafish embryo assessed as induction of changes in brain region at 1 uM; format: organism-based; conditions: in vivo; summary of the method: as §2
[14] = organism: Danio rerio; experiment: Toxicity in Zebrafish embryo assessed as induction of changes in upper jaw region at 1 uM; format: organism-based; conditions: in vivo; summary of the method: as §2
[15] = organism: Danio rerio; experiment: Toxicity in Zebrafish embryo assessed as induction of changes in heart region at 1 uM; format: organism-based; conditions: in vivo; summary of the method: as §2
[16] = organism: Danio rerio; experiment: Toxicity in Zebrafish embryo assessed as induction of changes in intestine region at 1 uM; format: organism-based; conditions: in vivo; summary of the method: as §2
[17] = organism: Danio rerio; experiment: Toxicity in Zebrafish embryo assessed as induction of changes in lower jaw region at 1 uM; format: organism-based; conditions: in vivo; summary of the method: as §2
[18] = organism: Danio rerio; experiment: Toxicity in Zebrafish embryo assessed as induction of changes in liver region at 1 uM; format: organism-based; conditions: in vivo; summary of the method: as §2
[19] = organism: Danio rerio; experiment: Toxicity in Zebrafish embryo assessed as induction of changes in swim bladder region at 1 uM; format: organism-based; conditions: in vivo; summary of the method: as §2
[20] = organism: Danio rerio; experiment: Induction of apoptosis in Zebrafish embryo incubated for 24 to 48 hrs by acridine orange based fluorescence microscopy; format: functional, organism-based; summary of the method: as §1
[21] = organism: Danio rerio; experiment: Hepatotoxicity in Zebrafish embryo at 28 degC until 7 days post fertilization; format: organism-based; conditions: in vivo, 168 h; summary of the method: as §3
[22] = organism: Danio rerio; experiment: Teratogenicity in Zebrafish embryo incubated at 28.5 degC until 5 days post fertilization; format: ADME, organism-based; conditions: in vivo, 120 h; summary of the method: as §2
[23] = Therapeutic index, ratio of NOAEL in Zebrafish embryos to apoptotic EC50 in Zebrafish embryos; format: organism-based, Danio rerio; conditions: read-out: TI
[24] = organism: Danio rerio; experiment: Induction of apoptosis in Zebrafish embryo at 1 to 10 uM incubated for 24 to 48 hrs by acridine orange based fluorescence microscopy; format: functional, organism-based; summary of the method: as §1
[25] = organism: Danio rerio; experiment: Teratogenicity in Zebrafish embryo assessed as induction of morphological deformities at lower jaw at 1 uM incubated at 28.5 degC until 5 days post fertilization; format: organism-based; conditions: in vivo, 120 h; summary of the method: as §2
[26] = organism: Danio rerio; experiment: Hepatotoxicity in Zebrafish embryo at 1 to 3 uM incubated at 28 degC until 7 days post fertilization; format: organism-based; conditions: in vivo, 168 h; summary of the method: as §3
[27] = organism: Danio rerio; experiment: Hepatotoxicity in Zebrafish embryo at 10 to 30 uM incubated at 28 degC until 7 days post fertilization; format: organism-based; conditions: in vivo, 168 h; summary of the method: as §3

Sequence of 3',5'-cyclic-AMP phosphodiesterase 4B (Homo sapiens) (Q07343 whole entry): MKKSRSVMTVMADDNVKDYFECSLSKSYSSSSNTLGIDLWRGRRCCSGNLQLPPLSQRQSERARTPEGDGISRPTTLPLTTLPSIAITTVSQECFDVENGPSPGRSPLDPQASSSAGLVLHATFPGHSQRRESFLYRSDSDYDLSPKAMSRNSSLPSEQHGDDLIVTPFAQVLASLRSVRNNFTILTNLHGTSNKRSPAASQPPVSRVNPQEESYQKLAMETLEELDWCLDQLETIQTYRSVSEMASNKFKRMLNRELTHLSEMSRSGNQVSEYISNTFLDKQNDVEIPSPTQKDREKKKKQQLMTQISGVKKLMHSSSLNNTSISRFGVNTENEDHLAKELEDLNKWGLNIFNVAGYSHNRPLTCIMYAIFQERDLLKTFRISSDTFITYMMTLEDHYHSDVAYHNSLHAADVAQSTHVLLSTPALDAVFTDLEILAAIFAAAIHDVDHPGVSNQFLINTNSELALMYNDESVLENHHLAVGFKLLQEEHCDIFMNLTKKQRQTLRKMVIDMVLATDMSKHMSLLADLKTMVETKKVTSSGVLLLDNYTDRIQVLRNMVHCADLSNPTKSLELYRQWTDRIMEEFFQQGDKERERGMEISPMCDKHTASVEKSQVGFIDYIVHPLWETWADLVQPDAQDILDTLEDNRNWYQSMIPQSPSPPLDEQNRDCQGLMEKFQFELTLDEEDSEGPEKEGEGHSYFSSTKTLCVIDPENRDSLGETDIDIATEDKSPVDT

| SMILES | inhibition [1] | MTC [7] | NOAEL [7] | Activity [8] | Activity [9] | Activity [10] | Activity [11] | Activity [12] | Activity [13] | Activity [14] | Activity [15] | Activity [16] | Activity [17] | Activity [18] | Activity [19] | EC50 [20] | NOAEL [21] | NOAEL [22] | selectivity ratio [23] | other results |
| --- | --- | --- | --- | --- | --- | --- | --- | --- | --- | --- | --- | --- | --- | --- | --- | --- | --- | --- | --- | --- |
| CCOC(=O)c1c(-c2ccccc2)csc1-n1c(-c2ccc(C)cc2)cc2nc3ccccc3nc21 | 78% | 1 µM | 3 µM | Non-toxic | Non-toxic | Non-toxic | Non-toxic | Non-toxic | Non-toxic | Non-toxic | Non-toxic | Non-toxic | Toxic | Non-toxic | Non-toxic | 1830 nM | 10 µM | 3 µM | 1.64 | Activity [2]: Active; Activity [3]: inactive; Activity [4]: Non-toxic; Activity [5]: Non-toxic; Activity [6]: Toxic |
| CCOC(=O)c1ccsc1-n1c(-c2ccccc2)cc2nc3ccccc3nc21 | 85% | 1 µM | < 1 µM | Non-toxic | Toxic | Non-toxic | Non-toxic | Non-toxic | Toxic | Toxic | Non-toxic | Toxic | Toxic | Toxic | Toxic | 3220 nM | 3 µM | 1 µM | 0.31 | Activity [24]: Active; Activity [25]: Non-toxic; Activity [26]: Non-toxic; Activity [27]: Toxic |
